Assay [1] addresses T1, bovine spleen ADA (Bos taurus, UniProt P56658).
T1 sequence (P56658 1-363): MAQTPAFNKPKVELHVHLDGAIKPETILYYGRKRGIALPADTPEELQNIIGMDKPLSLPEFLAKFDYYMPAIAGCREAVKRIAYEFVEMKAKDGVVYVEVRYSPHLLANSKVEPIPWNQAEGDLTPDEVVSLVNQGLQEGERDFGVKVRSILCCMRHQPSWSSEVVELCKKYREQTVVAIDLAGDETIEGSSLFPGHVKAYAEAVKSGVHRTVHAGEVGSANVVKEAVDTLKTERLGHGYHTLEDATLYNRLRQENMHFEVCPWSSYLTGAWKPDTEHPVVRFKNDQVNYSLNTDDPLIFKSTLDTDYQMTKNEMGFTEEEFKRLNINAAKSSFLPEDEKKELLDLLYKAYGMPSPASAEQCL
The assay can be described thus: HTS plate-reader fluorescence assay of ADA. The class given is biochemical. Conditions: 200 μM, initial MBP library screen, relative to negative control.

For assay [2], the target named is T1, bovine spleen ADA. The assay can be described thus: Cuvette fluorescence assay of ADA. The assay is classed as biochemical. The method, boiled down: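 Bovine spleen ADA, diluted to 1.15 U mL⁻¹ in 50 mM phosphate buffer pH 7.4 and kept on ice. Test compound (final 1–1000 µM, 0.1 µM for one analogue; DMSO stocks) and tzA (1 mM DMSO stock) were stirred 1 min in buffer in a quartz cuvette at 25.0 °C. ADA was then added. Emission at 410 nm (excitation 322 nm) was read every 10 s for 20 min.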

Assay [3] relates to ADA. The following applies: non-HTS assay format; ref 8e; cited from earlier work.
In assay [4] the target is ADA. The following applies: ref Cristalli et al. 1a; cited from earlier work.
Setting [5] is: converted from IC50 by Cheng-Prusoff, three independent experiments.
[6] abbreviates: cuvette, 25 °C, three independent experiments.

These results are taken from PMC7815202 (ChemMedChem, 2020).

Broadly, the Ki is the equilibrium dissociation constant of an inhibitor or competing ligand from its target. By IC50 is commonly meant the concentration needed to halve the response being measured.

“And” between values parts separate entries of the source, which are not always exact repeats. Equal entries are not always repeated. Where two headings read alike, the source gives them in different places.

For `Oc1ccccc1-c1ncc[nH]1` [Compound 3, 2-imidazolyl phenol], in assay [1], the “percent inhibition of ADA” value is ~ 83% and 83%. In assay [2] (setting [5]), this molecule registered a Ki of 77 ± 14 µM. The IC50 in assay [2] (setting [6]) worked out at 93 ± 17 µM.

`Oc1ccccc1-c1ncco1` [Compound 4, 2-oxazolyl phenol]: in assay [1], the “percent inhibition of ADA” value was found to be 61%. Further, the inhibition constant (Ki) in assay [2] (setting [5]) turned out to be 215 ± 12 µM. For the same molecule, the IC50 in assay [2] (setting [6]) was found to be 260 ± 14 µM.

In assay [2], `C[C@H]1CN=C(c2ccccc2O)O1` [Compound 6, (S)-2-(5-Methyl-4,5-dihydrooxazol-2-yl)phenol] showed an IC50 of 194 ± 4 µM and a Ki of 161 ± 3 µM.

Consider `C[C@@H]1CN=C(c2ccccc2O)O1` [Compound 7, (R)-2-(5-Methyl-4,5-dihydrooxazol-2-yl)phenol], for which, in assay [2], it took 188 ± 10 µM to reach half-maximal inhibition (IC50) and the Ki is 156 ± 8 µM.

On to “erythro-9-(2-hydroxy-3-nonyl) adenine [EHNA]”, for which the IC50 in assay [3] is 0.023 ± 0.004 µM. The inhibition constant Ki in assay [3] was 0.019 ± 0.004 µM; in assay [4], ~0.005 µM.
